Compound activity: PubChem, several laboratories
The full list was thinned out, with hits kept by preference.
NLRP3 yeast inh – NALP3 inflammasome inhibitors in reconstituted yeast, primary screen, luminescence, uHTS. AID 2825, 2010. Yeast reconstituted NLRP3/ASC/caspase-1, beta-gal luminescence, 24 h. actives 0.39% (n = 330,000). inhibition, % at 10 µM;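 active = inhibition of 50% or more; inactive = inhibition below 50%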;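 note: plate controls were induced DMSO wells for no effect and uninduced yeast grown without galactose for full effect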
PolyA inh – polyadenylation inhibitors in yeast reporter cells, primary screen, luminescence, S. cerevisiae. S. cerevisiae SKY197-pL101 polyadenylation reporter, beta-gal luminescence; efflux-impaired pdr1/pdr3 knockout yeast; score 100 = 6 SD above DMSO. activity score, % at 12 µM. actives 0.02% (n = 300,000);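 active = lowest replicate activity score at least 50, where 100 means six control SD above control mean; inconclusive = lowest score under 50 but half or more replicates reach 50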;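 note: yeast exposed to compound for 9 h at 30 °C; higher score means more reporter readthrough which indicates perturbed polyadenylation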
NALP1 yeast inh – NALP1 inflammasome inhibitors in reconstituted yeast, colorimetric, S. cerevisiae, triplicate retest; S. cerevisiae NALP1/ASC/caspase-1 growth, X-gal OD620, 72 h; inhibition, % at 10 µM; actives 0.61% (n = 280,000); AID 2071, 2009; in the data active = inhibition mostly above about 24%, no sharp cut-off; inactive = mostly below about 32%
Lmaj promast – Leishmania major promastigote growth inhibition, primary screen. Leishmania major promastigotes, resazurin fluorescence viability. actives 9% (n = 200,000). AID 1063, 2008. inhibition, % at 10 µM; in the data active = inhibition above about 50%;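 note: promastigotes grown with compound for 44 hours at 28 °C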
T cruzi inh – inhibitors of intracellular T. cruzi growth, primary screen, luminescence, NIH3T3 host cells; inhibition, % (concentration not given with the values); actives 1.4% (n = 300,000); T. cruzi beta-gal in NIH3T3, 90 h; AID 1885, 2009;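 active = mean inhibition across valid replicates above about 55%, limit read from the data; inconclusive = mean below that limit but half or more replicates reach it; inactive = mean below it, under half of replicates reach it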;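 note: signal also drops with host cell toxicity which is not excluded here; 0% = plate median of DMSO wells and 100% = zero luminescence signal; higher percent means less beta-gal luminescence so fewer parasites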
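System – NIH/3T3 host cells with β-galactosidase reporter T. cruzi · Doses – single 50 nL compound addition per well in DMSO · Reagent – 5000 T. cruzi trypomastigotes/well · Medium – Low-serum DMEM with 2% FBS · Timing – ≥90 h infection period, 3 h prior cell attachment · Evaluation – parasite load inhibition, % · Technique – GalScreen luminescence, 60 min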
Calb FLC – C. albicans growth inhibition with fluconazole, primary screen, CaCi-2 strain, Alamar Blue fluorescence; C. albicans CaCi-2 + fluconazole, 48 h; growth inhibition, % (concentration not given with the values); actives 0.57% (n = 300,000); AID 1979, 2009;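 active = growth inhibition above about 58% in most replicates, limit read from the data, passing the limit was not always enough; inconclusive = exactly half the replicates above a set limit; inactive = most replicates below a set limit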;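 note: all wells also contain fluconazole at 8 µg/ml as a sub-toxic cotreatment; 0% = median of DMSO wells and 100% = median of geldanamycin control wells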
An asterisk follows results filed as active.

`Cc1c(O)nc(SCC(=O)Nc2nccs2)n(-c2ccccc2F)c1=O` gave NLRP3 yeast inh 7, PolyA inh 17, NALP1 yeast inh 41*, T cruzi inh 6 and Calb FLC -16.
Screening COc1cccc(C(=O)C2CCCN(Cc3cccn3-c3cccnc3)C2)c1 (configuration not stated) returned NLRP3 yeast inh -2, PolyA inh 4, NALP1 yeast inh 5, Lmaj promast 89*, T cruzi inh 51 and Calb FLC -16.
`O=[N+]([O-])c1ccc2c(OCc3nnc(-c4ccccc4Br)o3)ncnc2c1` gave NLRP3 yeast inh 4, PolyA inh -5, NALP1 yeast inh -7, T cruzi inh 71* and Calb FLC 8.
CC(c1ccccc1)N1CCN(C(=O)CCl)CC1 (configuration not stated) was read as NLRP3 yeast inh -1, PolyA inh -17, NALP1 yeast inh -11, Lmaj promast 76*, T cruzi inh 1 and Calb FLC -14.
O=C(Nc1nc(-c2cc3ccccc3o2)cs1)c1ccc(S(=O)(=O)N2CCCC2)cc1 was read as NLRP3 yeast inh 0, PolyA inh -4, NALP1 yeast inh 26, Lmaj promast 23, T cruzi inh 66* and Calb FLC 4.
For CC(=O)Nc1ccc(S(=O)(=O)N2CCC(c3nc4ccc(C)cc4[nH]3)CC2)cc1 the results were NLRP3 yeast inh -13, PolyA inh 0, NALP1 yeast inh 5, Lmaj promast -6, T cruzi inh 5 and Calb FLC 5.
Cc1ccc2nsnc2c1S(=O)(=O)NCCc1c(C)[nH]c2ccc(F)cc12 was read as NLRP3 yeast inh 8, PolyA inh -21, NALP1 yeast inh -2, Lmaj promast 98*, T cruzi inh 3 and Calb FLC -3.
Screening COc1ccc2c(c1OC)C(=O)N1N=C(c3ccc(Cl)cc3)CC21 (configuration not stated) returned NLRP3 yeast inh 34, PolyA inh -8, NALP1 yeast inh 27, Lmaj promast 18, T cruzi inh 18 and Calb FLC -7.
`Cc1ccc(-n2nnnc2Sc2ccc(S(=O)(=O)NCCN(C)C)cc2[N+](=O)[O-])cc1` gave PolyA inh 6, NALP1 yeast inh 29, Lmaj promast 100*, T cruzi inh 38 and Calb FLC 3.
`CC(C)c1ccccc1NC(=O)COc1ccc(C(=O)NCCc2ccccc2)cc1` gave NLRP3 yeast inh 10, PolyA inh 15, NALP1 yeast inh 15, Lmaj promast 71*, T cruzi inh -10 and Calb FLC 1.
For CN(C)/N=C/c1ccc(P(c2ccc(/C=N/N(C)C)o2)c2ccc(/C=N/N(C)C)o2)o1 the results were NLRP3 yeast inh 15, PolyA inh -1, NALP1 yeast inh -8, Lmaj promast 1, T cruzi inh -5 and Calb FLC 10.
`CCOc1ccc(Nc2oc(-c3ccc(Cl)cc3)nc2C#N)cc1` gave NLRP3 yeast inh 8, PolyA inh -13, NALP1 yeast inh -5, Lmaj promast 1, T cruzi inh 6 and Calb FLC 48.
Screening CCC(Sc1nnc(C)c(=O)[nH]1)C(=O)Nc1cccc2ccccc12 (configuration not stated) returned NLRP3 yeast inh 20, PolyA inh -3, NALP1 yeast inh 5, T cruzi inh -15 and Calb FLC 0.
`CC[n+]1c(C)sc2sc3ccccc3c21` gave NLRP3 yeast inh 27, PolyA inh 17, T cruzi inh 44 and Calb FLC 8.
`CCCCOc1ccc(C(O)C(CN2CCOCC2)c2ccccc2)cc1` (configuration not stated) gave NLRP3 yeast inh 12, PolyA inh -12, NALP1 yeast inh 6, T cruzi inh -8 and Calb FLC -7.
For C=CCOC(=O)C1=C(C)Nc2[nH]c(=O)[nH]c(=O)c2C1c1ccccc1 (configuration not stated) the results were NLRP3 yeast inh -21, NALP1 yeast inh 29*, Lmaj promast -9 and T cruzi inh 17.
N/C(=N\OC(=O)/C=C/c1ccccc1)c1ccncc1 was read as NLRP3 yeast inh 2, PolyA inh -7, NALP1 yeast inh -2, Lmaj promast 14, T cruzi inh 1 and Calb FLC 45.
Screening O=C(N/N=C\c1ccc(-c2ccc([N+](=O)[O-])cc2)o1)C1COc2ccccc2O1 (configuration not stated) returned NLRP3 yeast inh 16, PolyA inh -3, NALP1 yeast inh 0, Lmaj promast 96*, T cruzi inh 59* and Calb FLC -14.
O=C(N1CCN(c2ccccc2)CC1)C12CC3CC(CC(C3)C1)C2 was read as NLRP3 yeast inh 15, PolyA inh -3, NALP1 yeast inh 22, Lmaj promast 95*, T cruzi inh -2 and Calb FLC -8.
`Cc1ccc(/C=N/NC(=O)CNC(=O)c2ccc(S(=O)(=O)N(C)C)cc2)cc1` gave NLRP3 yeast inh 2, PolyA inh -30, NALP1 yeast inh -13, Lmaj promast 48, T cruzi inh -20 and Calb FLC -22.
COc1ccc(-n2c(-c3ccccc3)nnc2-c2ccc(Cl)cc2)cc1 was read as NLRP3 yeast inh 2, PolyA inh 6, NALP1 yeast inh -2, Lmaj promast 0, T cruzi inh 40 and Calb FLC 2.
Cc1ccc(S(=O)(=O)N2CCOCC2)cc1C(=O)Nc1ccc2c(c1)CCC2 was read as NLRP3 yeast inh -14, PolyA inh -8, NALP1 yeast inh 12, Lmaj promast 52*, T cruzi inh 7 and Calb FLC 30.
Screening Cc1ccc(S(=O)(=O)NCCSc2nnnn2-c2ccc(C(N)=O)cc2)cc1 returned NLRP3 yeast inh -5, PolyA inh 5, NALP1 yeast inh 31, Lmaj promast 25, T cruzi inh -2 and Calb FLC -6.
`COc1cccc(N2CCN(c3ccc(S(=O)(=O)N4CCN(C)CC4)cc3[N+](=O)[O-])CC2)c1` gave NLRP3 yeast inh 25.
Screening O=C(O)c1ccc(N=NNc2cccc([N+](=O)[O-])c2)cc1 returned NLRP3 yeast inh 5, PolyA inh 12, NALP1 yeast inh 11, Lmaj promast 5, T cruzi inh 1 and Calb FLC 19.
For CCOc1ccc(OCC)c(NS(=O)(=O)c2ccc3c(c2)CCN3C(=O)C2CCC2)c1 the results were NLRP3 yeast inh 11, PolyA inh 4, NALP1 yeast inh 4, Lmaj promast 99*, T cruzi inh 36 and Calb FLC -10.
